Holding throughout (type): functional
Assay [1] deals with Rattus norvegicus. Put plainly: Antiallergic activity by rat passive cutaneous anaphylaxis (PCA) assay when administered per orally. The settings on record: po. The method, boiled down:
(§1)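 Rats were passively sensitized intradermally with diluted reaginic anti-ovalbumin serum 24 h before challenge. Compound was suspended in 1% acacia and dosed by oral feeding needle at 1 mL/kg. After 20-30 min, rats were challenged with 0.02 mg ovalbumin in 0.5 mL 2% Evans Blue. Blued areas were measured 30 min after challenge. Six rats per dose; ED50 is 50% area reduction from control, with 95% confidence limits.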

Assay [2] relates to Rattus norvegicus. Put plainly: antiallergic activity by rat passive cutaneous anaphylaxis (PCA) assay when administered iv. The method in brief:
(§2)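 Male rats sensitized by id injection of diluted rat anti-ovalbumin reaginic serum (0.1 mL each side of shaved back). 24 h later, compound in saline was mixed with 5 mg ovalbumin in 0.5 mL 2% Evans Blue and given iv at 1 mL/kg. Blued-spot diameters were read 30 min later. Six rats per group; ED50 is 50% area reduction versus control, with 95% confidence limits.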

In assay [3] the test system is Rattus norvegicus. The assay is described as follows: Antiallergic activity by rat passive cutaneous anaphylaxis (PCA) assay when administered iv;value ranges between (0.01-0.04.). The method in brief:
as §2

In assay [4] the test system is Rattus norvegicus. Put plainly: Antiallergic activity by rat passive cutaneous anaphylaxis (PCA) assay when administered per orally;value ranges between (0.7-1.6). The settings on record: po. The method, boiled down:
as §1

Assay [5] relates to Rattus norvegicus. Put plainly: Antiallergic activity by rat passive cutaneous anaphylaxis (PCA) assay when administered per orally;value ranges between (1.3-23). The settings on record: po. The method, boiled down: as §1
Assay [6] concerns Rattus norvegicus. The assay is described as follows: Antiallergic activity by rat passive cutaneous anaphylaxis (PCA) assay when administered per orally;value ranges between (1.0-6.6). The settings on record: po. The method, boiled down: as §1
Assay [7] relates to Rattus norvegicus. The assay is described as follows: Antiallergic activity by rat passive cutaneous anaphylaxis (PCA) assay when administered perorally; value ranges between […]. The settings on record: po. The method in brief:
as §1

Assay [8] concerns Rattus norvegicus. The assay is described as follows: Antiallergic activity by rat passive cutaneous anaphylaxis (PCA) assay when administered per orally;value ranges between (4.67-21.77). The settings on record: po. The method in brief:
as §1

Assay [9] has as its system Rattus norvegicus. Put plainly: Antiallergic activity by rat passive cutaneous anaphylaxis (PCA) assay when administered perorally. The settings on record: po. The method, boiled down:
as §1

Assay [10] relates to Rattus norvegicus. The assay is described as follows: Antiallergic activity by rat passive cutaneous anaphylaxis (PCA) assay when administered per orally;value ranges between (0.91-5.2). Particulars: po. The method, boiled down:
as §1

The test system of assay [11] is Rattus norvegicus. The assay is described as follows: Antiallergic activity by rat passive cutaneous anaphylaxis (PCA) assay when administered per orally;value ranges between (3.44-9.04). Particulars: po. The method, boiled down:
as §1

Assay [12] has as its system Rattus norvegicus. Put plainly: Antiallergic activity by rat passive cutaneous anaphylaxis (PCA) assay when administered per orally;value ranges between (1.02-2.15). The settings on record: po. The method in brief:
as §1

Assay [13] has as its system Rattus norvegicus. The assay is described as follows: Antiallergic activity by rat passive cutaneous anaphylaxis (PCA) assay when administered per orally;value ranges between( 0.5-2.9). Particulars: po. The method in brief: as §1
Assay [14] concerns Rattus norvegicus. Put plainly: Antiallergic activity by rat passive cutaneous anaphylaxis (PCA) assay when administered per orally;value ranges between (0.18-1.48). The settings on record: po. The method, boiled down: as §1

This note sets out measurements from ChEMBL document CHEMBL1122270, “N-(4-substituted-thiazolyl)oxamic acid derivatives, a new series of potent, orally active antiallergy agents” (1983).

In general, ED50 refers to the dose that gives a 50% effect, or the effect in half of the subjects.

In the case of `CCOC(=O)C(=O)Nc1nc(-c2cccc(OC)c2)cs1`, the 50% effective dose (ED50) with Rattus norvegicus [1] is about 20 mg/kg.

Consider `CCOC(=O)C(=O)Nc1nc(-c2ccc(N3CCOCC3)cc2)cs1`, for which the ED50 in the assay on Rattus norvegicus [1] is over 100 mg/kg.

On to `COc1ccccc1-c1csc(NC(=O)C(=O)O)n1`, for which the ED50 in the assay on Rattus norvegicus [2] was over 1 mg/kg.

On to `O=C(O)C(=O)Nc1nc(-c2ccc(O)cc2)cs1`, for which the results for the ED50 with Rattus norvegicus [2] and in the assay with Rattus norvegicus [1] were about 0.1 mg/kg and over 3 mg/kg, respectively.

Regarding `CCOC(=O)C(=O)Nc1nc(-c2ccc(O)cc2)cs1`, in the assay on Rattus norvegicus [1], the ED50 was about 15 mg/kg.

With `CCOC(=O)C(=O)Nc1nc(-c2ccccn2)cs1`, the ED50 with Rattus norvegicus [1] was about 10 mg/kg.

For the compound `CCOC(=O)C(=O)Nc1nc(-c2ccc(Sc3ccccc3)cc2)cs1`, the median effective dose (ED50) with Rattus norvegicus [1] is over 3 mg/kg.

Take `CN(C)c1ccc(-c2csc(NC(=O)C(=O)O)n2)cc1`: the ED50 was determined as 0.02 mg/kg with Rattus norvegicus [3] and 1.1 mg/kg in the assay with Rattus norvegicus [4].

For `Cc1cc(C)c(-c2csc(NC(=O)C(=O)O)n2)c(O)c1.NCCO`, in the assay with Rattus norvegicus [1], the ED50 was over 10 mg/kg.

Take `CCOC(=O)C(=O)Nc1nc(-c2ccccc2OC)cs1`: the 50% effective dose (ED50) was about 1 mg/kg in the assay with Rattus norvegicus [2] and over 30 mg/kg with Rattus norvegicus [1].

`O=C(O)C(=O)Nc1ncc(-c2ccccc2)s1`: the ED50 is 4.03 mg/kg in the assay with Rattus norvegicus [5] and about 0.3 mg/kg in the assay with Rattus norvegicus [2].

Consider `CCOC(=O)C(=O)Nc1nc(-c2ccc([N+](=O)[O-])cc2)cs1`, for which the ED50 in the assay with Rattus norvegicus [1] is over 100 mg/kg.

`CCOC(=O)C(=O)Nc1ncc(-c2ccccc2)s1` came in with an ED50 in the assay with Rattus norvegicus [1] of about 10 mg/kg.

As to `NCCO.O=C(O)C(=O)Nc1nc(-c2cccc(O)c2)cs1`, the ED50 in the assay on Rattus norvegicus [2] is about 0.1 mg/kg; in the assay with Rattus norvegicus [1] it was 3 mg/kg.

With `CCOC(=O)C(=O)Nc1nc(-c2ccc(Oc3ccccc3)cc2)cs1`, in the assay on Rattus norvegicus [1], the ED50 was over 30 mg/kg.

In the assay with Rattus norvegicus [6], `CCOC(=O)C(=O)Nc1nc(-c2ccc(O)c(C(C)=O)c2)cs1` showed a 50% effective dose (ED50) of 2.6 mg/kg.

On to `CCOC(=O)C(=O)Nc1nc(-c2ccccc2O)cs1`, for which the 50% effect level with Rattus norvegicus [7] (ED50) was put at a dose of 8.2 mg/kg.

For `CCOC(=O)C(=O)Nc1nc(C)c(C)s1`, in the assay with Rattus norvegicus [1], the ED50 was over 10 mg/kg.

As for `CCOC(=O)c1ccc(-c2csc(NC(=O)C(=O)OC)n2)cc1`, in the assay on Rattus norvegicus [1], the ED50 is over 10 mg/kg.

The compound `CCOC(=O)C(=O)Nc1nc(-c2cc(OC)c(OC)c(OC)c2)cs1` gave an ED50 in the assay with Rattus norvegicus [8] of 14.5 mg/kg.

`CCOC(=O)C(=O)Nc1ccc(-c2csc(NC(=O)C(=O)OCC)n2)cc1`: in the assay with Rattus norvegicus [1], the median effective dose (ED50) is over 30 mg/kg.

Turning to `COc1ccc(OC)c(-c2csc(NC(=O)C(=O)O)n2)c1.NCCO`, the ED50 in the assay on Rattus norvegicus [2] is about 0.3 mg/kg; in the assay with Rattus norvegicus [1], about 7 mg/kg.

Take `NC(=O)C(=O)Nc1nc(-c2ccccc2)cs1`: the ED50 in the assay with Rattus norvegicus [9] is about 1 mg/kg.

Regarding `CCOC(=O)C(=O)Nc1nc(-c2ccco2)cs1`, the 50% effect level in the assay on Rattus norvegicus [10] (ED50) was put at a dose of 2.2 mg/kg.

Turning to `NCCO.NCCO.O=C(O)C(=O)Nc1ccc(-c2csc(NC(=O)C(=O)O)n2)cc1`, the ED50 with Rattus norvegicus [1] is over 10 mg/kg.

In the case of `CCOC(=O)C(=O)Nc1nc(-c2cccnc2)cs1`, the ED50 with Rattus norvegicus [1] is about 10 mg/kg.

`CCOC(=O)C(=O)Nc1nc(-c2c(C)cc(C)cc2O)cs1` yielded a median effective dose (ED50) in the assay on Rattus norvegicus [1] of about 10 mg/kg.

On to `COc1cc(-c2csc(NC(=O)C(=O)O)n2)cc(OC)c1OC.NCCO`, for which the ED50 stood at 1 mg/kg in the assay on Rattus norvegicus [2] and 5.8 mg/kg in the assay with Rattus norvegicus [11].

`NC(=O)C(=O)Nc1nc(-c2ccc3c(c2)OCCO3)cs1`: the ED50 in the assay on Rattus norvegicus [1] is over 30 mg/kg.

With `NC(=O)C(=O)Nc1nc(-c2ccc3c(c2)CCCC3)cs1`, the ED50 in the assay with Rattus norvegicus [1] is over 10 mg/kg.

In the assay with Rattus norvegicus [12], `COc1ccc(-c2csc(NC(=O)C(=O)O)n2)cc1OC` gave an ED50 of 1.48 mg/kg.

As for `CCOC(=O)C(=O)Nc1nc(-c2ccc(F)cc2)cs1`, the ED50 in the assay with Rattus norvegicus [1] was over 10 mg/kg.

In the case of `CCOC(=O)C(=O)Nc1nc(-c2ccc3c(c2)N(C(C)=O)c2ccccc2S3)cs1`, the ED50 in the assay with Rattus norvegicus [1] is over 10 mg/kg.

In the assay with Rattus norvegicus [1], `CCOC(=O)C(=O)Nc1nc(-c2ccc3c(c2)CCCC3)cs1` came in with an ED50 of over 10 mg/kg.

`CCOC(=O)C(=O)Nc1nc(-c2ccncc2)cs1` yielded an ED50 in the assay with Rattus norvegicus [13] of 1.2 mg/kg.

`CCOC(=O)C(=O)Nc1nc(-c2ccc3c(c2)Sc2ccccc2S3)cs1` had an ED50 in the assay on Rattus norvegicus [1] of over 10 mg/kg.

For the compound `Cc1sc(NC(=O)C(=O)O)nc1-c1ccc2c(c1)OCCO2`, in the assay with Rattus norvegicus [14], the 50% effect level (ED50) was put at a dose of 0.5 mg/kg.

Compound `O=C(O)C(=O)Nc1nc(-c2ccc(-c3ccccc3)cc2O)cs1` had an ED50 in the assay with Rattus norvegicus [1] of over 30 mg/kg.
